In assay [1] the test system is succinate-cytochrome c (complex II-III activities). As to the kind of experiment: Counter assay succinate-cytochrome c activity, bovine heart mitochondria. Type of assay: biochemical. The following applies: read-out: IC50 of the sample against succinate-cytochrome c (complex II-III). The method in brief:
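Run as the NADH assay (phosphate buffer pH 7.4, 2 mM KCN) but with 100 µM cytochrome c and 25 µg/mL bovine heart mitochondria. Reaction started with 10 mM succinate, and cytochrome c reduction read at 550 nm, in quadruplicate. Test compound was serially diluted from 100 to 0.003 µM. DMSO was the 0% inhibition control and 5 µM ascochlorin the 100% inhibition control.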

Assay [2] deals with Plasmodium falciparum 3D7. Description: In vitro antimalarial assay. Type of assay: cell-based. The following applies: P. falciparum 3D7, 48 h, microscopic assay; listed as Chloroquine diphosphate. The method in brief: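 Test compound stock was 10 mg/mL in DMSO, diluted in RPMI-1640 to final 0.01–100 µg/mL. It was added to culture at ~1% parasitemia and 5% haematocrit in human O+ RBCs with 10% serum, then incubated 48 h at 37 °C. Parasitemia was counted per 1000 RBCs on 10% Giemsa smears. Inhibition was taken relative to the negative control, and IC50 came from a four-parameter logistic fit.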

Assay [3] relates to Plasmodium falciparum 3D7. Description: Isobologram analysis, fixed-ratio combinations. The format is cell-based. The following applies: fixed ratios 4:1, 3:2, 2:3, 1:4; 72 h. The method in brief:
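Test compound was combined with atovaquone or chloroquine at fixed ratios 4:1, 3:2, 2:3 and 1:4, with 5:0 and 0:5 for single agents, in serial dilution. Synchronized rings at 0.3% parasitemia were incubated 72 h at 37 °C under 90% N2/5% CO2/5% O2, then read by PfLDH/diaphorase. IC50 was determined per mixture, and FIC = IC50 in mixture / IC50 alone.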

The subject of assay [4] is synchronized P. falciparum 3D7 strain. As to the kind of experiment: Impairment of P. falciparum intraerythrocytic stage development. The format is cell-based, Plasmodium falciparum. The following applies: tested at IC50 concentration. The method in brief: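 Parasites were sorbitol-synchronized (5% w/v) and set at 0.3% parasitemia in human O+ RBCs in RPMI-1640 with 10% human serum at 37 °C. Sampling was at 0, 24 and 48 h. Giemsa-stained thin smears were scored for stage by light microscopy at 1000×. Each concentration was run in duplicate on the same plate.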

The subject of assay [5] is NADH-cytochrome c (complex I-III activities). Description: Counter assay NADH-cytochrome c activity, bovine heart mitochondria. Type of assay: biochemical. The following applies: read-out: IC50 of the sample against succinate-cytochrome c (complex I-III).
The next assay relates to P. falciparum 3D7 strain. The following applies: ref Hidayati et al., 2020; cited from earlier work.
The next assay has as its system P. falciparum. The following applies: P. falciparum growth; ref Widyawaruyanti et al., 2007; cited from earlier work.
Another assay deals with T1, recombinant PfMQO (Plasmodium falciparum, UniProt C6KT09).
T1 sequence (C6KT09 1-521): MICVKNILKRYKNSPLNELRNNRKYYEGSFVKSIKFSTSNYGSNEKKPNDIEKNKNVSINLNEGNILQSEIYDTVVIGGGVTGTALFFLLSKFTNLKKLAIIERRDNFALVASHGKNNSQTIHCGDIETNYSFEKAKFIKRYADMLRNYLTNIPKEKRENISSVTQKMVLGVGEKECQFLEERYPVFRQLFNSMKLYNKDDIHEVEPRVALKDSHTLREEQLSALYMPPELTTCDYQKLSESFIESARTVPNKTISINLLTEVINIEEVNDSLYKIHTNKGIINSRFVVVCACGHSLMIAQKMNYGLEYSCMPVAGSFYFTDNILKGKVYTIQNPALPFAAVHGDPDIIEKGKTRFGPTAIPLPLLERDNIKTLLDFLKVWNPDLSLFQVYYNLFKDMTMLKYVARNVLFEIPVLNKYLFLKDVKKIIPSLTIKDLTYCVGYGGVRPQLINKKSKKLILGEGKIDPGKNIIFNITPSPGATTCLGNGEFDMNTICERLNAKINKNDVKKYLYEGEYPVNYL
As to the kind of experiment: Recombinant PfMQO activity inhibition assay. Type of assay: biochemical. The following applies: recombinant PfMQO membrane fraction. The method in brief:
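PfMQO membrane fraction (3 µg/mL) was used in 50 mM HEPES-KOH pH 7.0 with 1 mM KCN, 25 µM decylubiquinone and 120 µM DCIP. Background was read for 5 min at 600 nm and 37 °C, then malate (400 mM stock) was added and activity recorded for 10 min. DMSO wells served as 0% and no-malate wells as 100%. Runs were in triplicate over test compound 0.001–100 µM, with four-parameter nonlinear fit.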

Converted amounts (≈) assume the structure as drawn. “Also recorded” adds a separate entry of the source.

Turning to `Cc1c(-c2ccc(-c3ccccc3F)cc2)nc2ccc(F)cc2c1C(=O)O` [Brequinar], in assay [1], the IC50 came to 22900 ± 1460 nM.

For `CCN(CC)CCCC(C)Nc1ccnc2cc(Cl)ccc12` (stereo not drawn) [Chloroquine], the IC50 in assay [2] was 0.004 µg/mL (≈ 0.0125 µM). Further, in assay [3], the “interaction in combination with atovaquone (isobologram)” value is reported as “antagonistic interactions; also recorded: antagonism”. Further, the “stage development after 24 h of incubation” value in assay [4] (24 h) is “ring stage was still dominant”. Also, the “stage development after 48 h of incubation” value in assay [4] (48 h) was “accumulation of trophozoite”.

Take `CC(/C=C/[C@@]1(C)[C@H](C)CCC(=O)[C@@H]1C)=C\Cc1c(O)c(Cl)c(C)c(C=O)c1O` [Ascochlorin]: the IC50 in assay [5] and in assay [1] was 10 nM in each case.

Take `CC(C)=CCCC1(C)C=Cc2c(CCC(=O)c3ccc(O)cc3O)ccc(O)c2O1` (stereo not drawn) [1-(2,4-dihydroxyphenyl)-3-(8-hydroxy-2-methyl-2-(4-methyl-3-pentenyl)-2H-1-benzopyran-5-yl]-1-propanone]: the half-maximal inhibitory concentration (IC50) with P. falciparum 3D7 strain is 1050 nM.

Take Heteroflavanone C: in the assay on P. falciparum, the IC50 was 1 nM.

Consider `C=C(C)[C@H]1Cc2c(ccc3c2O[C@@H]2COc4cc(OC)c(OC)cc4[C@@H]2C3=O)O1` [Rotenone], for which the IC50 amounted to 10 nM in assay [5] and 1860 ± 110 nM in assay [1].

Regarding `CC(C)=CCC/C(C)=C/CC/C(C)=C/Cc1c(O)c2ccccc2oc1=O` [Ferulenol], the IC50 in assay [5] was 280 ± 80 nM; on recombinant PfMQO it was 0.06 ± 0.01 µg/mL; at recombinant PfMQO (listed as ferulenol) it was 170 nM; in assay [1] it was 170 ± 10 nM.

One may read the IC50 as the concentration at which inhibition is half-maximal.
